According to ChEMBL document CHEMBL3351887, “'Click' assembly of glycoclusters and discovery of a trehalose analogue that retards Aβ40 aggregation and inhibits Aβ40-induced neurotoxicity” (Bioorg Med Chem Lett, 2014):

What was measured:
[1] = target: Amyloid-beta precursor protein (Homo sapiens) (UniProt P05067); test: Inhibition of amyloid beta-40 aggregation (unknown origin) assessed as alpha-helix at 6 uM after 72 hrs by CD spectra analysis (reference value: 11 to 15%); design: scale not given: the % may be the effect or the level left
Amyloid-beta precursor protein (Homo sapiens), sequence (P05067 whole entry): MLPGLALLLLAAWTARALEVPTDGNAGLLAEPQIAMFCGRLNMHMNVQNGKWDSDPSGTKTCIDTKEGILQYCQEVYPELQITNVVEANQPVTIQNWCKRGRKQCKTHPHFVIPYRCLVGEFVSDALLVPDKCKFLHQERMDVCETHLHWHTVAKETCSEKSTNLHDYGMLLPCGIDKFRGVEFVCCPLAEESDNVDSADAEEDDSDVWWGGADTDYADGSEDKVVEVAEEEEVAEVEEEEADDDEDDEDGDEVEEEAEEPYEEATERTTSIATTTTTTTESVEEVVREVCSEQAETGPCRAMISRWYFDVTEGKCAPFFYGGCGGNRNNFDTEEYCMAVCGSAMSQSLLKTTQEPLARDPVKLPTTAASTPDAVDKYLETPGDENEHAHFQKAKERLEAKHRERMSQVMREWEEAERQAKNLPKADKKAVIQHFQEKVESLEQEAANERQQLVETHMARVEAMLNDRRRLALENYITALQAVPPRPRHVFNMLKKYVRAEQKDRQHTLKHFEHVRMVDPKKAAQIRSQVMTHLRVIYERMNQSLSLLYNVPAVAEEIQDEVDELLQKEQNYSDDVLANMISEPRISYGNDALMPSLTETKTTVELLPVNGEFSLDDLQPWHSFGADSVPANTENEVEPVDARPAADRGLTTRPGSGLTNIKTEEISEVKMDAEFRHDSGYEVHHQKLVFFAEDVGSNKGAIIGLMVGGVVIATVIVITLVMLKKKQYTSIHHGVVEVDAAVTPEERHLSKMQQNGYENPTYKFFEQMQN

[2] = target: Amyloid-beta precursor protein (Homo sapiens) (UniProt P05067); test: Inhibition of amyloid beta-40 aggregation (unknown origin) assessed as extension of lag phase of Abeta40 aggregation at 100 uM by ThT fluorescence assay; design: scale not given: the % may be the effect or the level left
Summary of the method: (§1)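 Monomer-rich Aβ40 (35 µM, supernatant after NaOH dissolution, sonication and ultracentrifugation) was incubated with 10 nM–100 µM compound in 20 mM phosphate buffer pH 7.4 (I 0.15 M), with 20 µM ThT and 0.007% NaN3, quiescent at 37 °C. Fluorescence (ex 440, em 480 nm) was read every 5 min. Lag time came from an empirical sigmoidal nonlinear-regression fit; mean ± SE of four independent experiments.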

[3] = target: Amyloid-beta precursor protein (Homo sapiens) (UniProt P05067); test: Inhibition of amyloid beta-40 aggregation (unknown origin) assessed as beta-sheet at 150 uM after 72 hrs by CD spectra analysis (reference value: 1 to 3%); design: scale not given: the % may be the effect or the level left
[4] = Toxicity in C57BL/6 mouse primary cortical neurons assessed as reduction in cell viability at 40 to 100 uM after 48 hrs by trypan blue dye exclusion assay; type: cell-based; details: cerebral cortex neuron
[5] = target: Amyloid-beta precursor protein (Homo sapiens) (UniProt P05067); test: Inhibition of amyloid beta-40 aggregation (unknown origin) assessed as alpha-helix at 30 uM after 72 hrs by CD spectra analysis (reference value: 11 to 15%); design: scale not given: the % may be the effect or the level left
[6] = target: Amyloid-beta precursor protein (Homo sapiens) (UniProt P05067); test: Inhibition of amyloid beta-40 aggregation (unknown origin) assessed as beta-sheet at 30 uM after 72 hrs by CD spectra analysis (reference value: 1 to 3%); design: scale not given: the % may be the effect or the level left
[7] = target: Amyloid-beta precursor protein (Homo sapiens) (UniProt P05067); test: Inhibition of amyloid beta-40 aggregation (unknown origin) assessed as alpha-helix at 150 uM after 72 hrs by CD spectra analysis (reference value: 11 to 15%); design: scale not given: the % may be the effect or the level left
[8] = target: Amyloid-beta precursor protein (Homo sapiens) (UniProt P05067); test: Inhibition of amyloid beta-40 aggregation (unknown origin) assessed as unordered at 150 uM after 72 hrs by CD spectra analysis (reference value: 84 to 87%); design: scale not given: the % may be the effect or the level left
[9] = target: Amyloid-beta precursor protein (Homo sapiens) (UniProt P05067); test: Inhibition of amyloid beta-40 aggregation (unknown origin) assessed as beta-turns at 30 uM after 72 hrs by CD spectra analysis (reference value: 0%); design: scale not given: the % may be the effect or the level left
[10] = Neuroprotective activity in C57BL/6 mouse primary cortical neurons assessed as reduction in amyloid beta-40-induced cell death at 40 uM pre-incubated with amyloid beta-40 for 6 hrs and measured after 48 hrs by trypan blue dye exclusion assay; type: functional, Cerebral cortex neuron; design: scale not given: the % may be the effect or the level left
Summary of the method: (§2)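 Aβ40 (40 µM) was preincubated with or without compound for 6 h at 37 °C, at molar ratios 1:1 and 2.5:1 (compound:Aβ40). It was then added to 7–9-day-old primary cortical neurons cultured from 6 pregnant C57BL/6 mice. After 48 h, cells were stained with trypan blue and live and dead cells were counted. Values are mean + SE.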

[11] = target: Amyloid-beta precursor protein (Homo sapiens) (UniProt P05067); test: Inhibition of amyloid beta-40 aggregation (unknown origin) assessed as beta-turns at 150 uM after 72 hrs by CD spectra analysis (reference value: 0%); design: scale not given: the % may be the effect or the level left
[12] = target: Amyloid-beta precursor protein (Homo sapiens) (UniProt P05067); test: Inhibition of amyloid beta-40 aggregation (unknown origin) assessed as beta-turns at 6 uM after 72 hrs by CD spectra analysis (reference value: 0%); design: scale not given: the % may be the effect or the level left
[13] = target: Amyloid-beta precursor protein (Homo sapiens) (UniProt P05067); test: Inhibition of amyloid beta-40 aggregation (unknown origin) assessed as unordered at 6 uM after 72 hrs by CD spectra analysis (reference value: 84 to 87%); design: scale not given: the % may be the effect or the level left
[14] = Neuroprotective activity in C57BL/6 mouse primary cortical neurons assessed as reduction in amyloid beta-40-induced cell death at 100 uM pre-incubated with amyloid beta-40 for 6 hrs and measured after 48 hrs by trypan blue dye exclusion assay; type: functional, Cerebral cortex neuron; design: scale not given: the % may be the effect or the level left; summary of the method: as §2
[15] = target: Amyloid-beta precursor protein (Homo sapiens) (UniProt P05067); test: Inhibition of amyloid beta-40 aggregation (unknown origin) assessed as unordered at 30 uM after 72 hrs by CD spectra analysis (reference value: 84 to 87%); design: scale not given: the % may be the effect or the level left
[16] = target: Amyloid-beta precursor protein (Homo sapiens) (UniProt P05067); test: Inhibition of amyloid beta-40 aggregation (unknown origin) assessed as fibril length at 300 uM for 7 days at pH 7.4 by transmission electron microscopy (reference value: > 2 micrometer)
Summary of the method: (§3)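 Aβ40 (60 µM in control) was incubated quiescently with the compound at compound:Aβ40 molar ratios of 1:5, 1:1 and 5:1, pH 7.4, 37 °C, for 7 days. Fibril width and length were then measured from transmission electron microscopy images.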

[17] = target: Amyloid-beta precursor protein (Homo sapiens) (UniProt P05067); test: Inhibition of amyloid beta-40 aggregation (unknown origin) assessed as fibril width at 300 uM for 7 days at pH 7.4 by transmission electron microscopy (reference value: 12.3 +/- 1.2 nanometer); summary of the method: as §3
[18] = target: Amyloid-beta precursor protein (Homo sapiens) (UniProt P05067); test: Inhibition of amyloid beta-40 aggregation (unknown origin) assessed as beta-sheet at 6 uM after 72 hrs by CD spectra analysis (reference value: 1 to 3%); design: scale not given: the % may be the effect or the level left
[19] = target: Amyloid-beta precursor protein (Homo sapiens) (UniProt P05067); test: Inhibition of amyloid beta-40 aggregation (unknown origin) assessed as extension of lag phase of Abeta40 aggregation by ThT fluorescence assay; summary of the method: as §1

SMILES: OC[C@H]1O[C@H](O[C@H]2O[C@H](Cn3cc(COCC(COCc4cn(C[C@H]5O[C@H](O[C@H]6O[C@H](CO)[C@@H](O)[C@H](O)[C@H]6O)[C@H](O)[C@@H](O)[C@@H]5O)nn4)(COCc4cn(C[C@H]5O[C@H](O[C@H]6O[C@H](CO)[C@@H](O)[C@H](O)[C@H]6O)[C@H](O)[C@@H](O)[C@@H]5O)nn4)COCC(COCc4cn(C[C@H]5O[C@H](O[C@H]6O[C@H](CO)[C@@H](O)[C@H](O)[C@H]6O)[C@H](O)[C@@H](O)[C@@H]5O)nn4)(COCc4cn(C[C@H]5O[C@H](O[C@H]6O[C@H](CO)[C@@H](O)[C@H](O)[C@H]6O)[C@H](O)[C@@H](O)[C@@H]5O)nn4)COCc4cn(C[C@H]5O[C@H](O[C@H]6O[C@H](CO)[C@@H](O)[C@H](O)[C@H]6O)[C@H](O)[C@@H](O)[C@@H]5O)nn4)nn3)[C@@H](O)[C@H](O)[C@H]2O)[C@H](O)[C@@H](O)[C@@H]1O
- Activity [1]: 21%
- Activity [2]: 45%
- Activity [3]: 16%
- Activity [4]: Non-toxic
- Activity [5]: 20%
- Activity [6]: 32%
- Activity [7]: 22%
- Activity [8]: 36%
- Activity [9]: 30%
- Activity [10]: 45%
- Activity [11]: 26%
- Activity [12]: 27%
- Activity [13]: 17%
- Activity [14]: 59%
- Activity [15]: 18%
- Activity [16]: < 2 µm
- Activity [17]: 8.7 nm
- Activity [18]: 35%
- inhibition [19]: Dose-dependent effect
